These results are taken from ChEMBL document CHEMBL5104221, “ATP Mimetic Attack on the Nucleotide-Binding Domain to Overcome ABC Transporter Mediated Chemoresistance” (ACS Med Chem Lett, 2022).

The source made the active and inactive calls. The calls are words filed in the database; no cut-off is given here.

Data set [1] in a line: Cytotoxicity against paclitaxel-resistant human HCT116tax cells assessed as DNA damage by measuring fluorescence intensity incubated for 30 mins by Hoechst 33342 staining accumulation assay. The note with it: 0.5 h. The format is functional, cell-based. The gist of the method: (§1)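 Hoechst 33342 retention measured in paclitaxel-resistant HCT116tax cells and in HCT116 cells transfected with MDR1- or BCRP-expressing plasmids. The dye was read by its blue fluorescence without washing. Tariquidar (1 μM) and sodium orthovanadate (500 μM) served as reference inhibitors. Accumulation is expressed relative to the vanadate-induced fluorescence difference, set as 100%.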

Data set [2] deals with HCT-116. Briefly: Cytotoxicity against human HCT-116 cells overexpressing human MDR1 assessed as DNA damage by measuring fluorescence intensity at 100 uM incubated for 30 mins by Hoechst 33342 staining accumulation assay. It counts as functional, cell-based. Summed up:
as §1

The test system of data set [3] is HCT-116. Briefly: Cytotoxicity against in human HCT-116 cells overexpressing human BCRP assessed as DNA damage by measuring fluorescence intensity at 100 uM incubated for 30 mins by Hoechst 33342 staining accumulation assay. The format is functional, cell-based. Summed up:
as §1

The test system of data set [4] is HCT-116. Briefly: Cytotoxicity against human HCT-116 cells incubated for 48 hrs by MTT assay. It counts as functional, cell-based. The following applies: HCT-116, 48 h. Summed up:
(§2)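 Wild-type HCT116 cells were exposed for 48 h in OptiMEM, with or without paclitaxel. Viability was read by MTT and normalised to wells containing 0.5% DMSO, taken as 100%.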

Data set [5] is described as follows: Cytotoxicity against paclitaxel-resistant human HCT116tax cells incubated for 48 hrs by MTT assay. It counts as functional, cell-based.
For data set [6], the system named is HCT-116. Briefly: Cytotoxicity against human HCT-116 cells overexpressing human MDR1 incubated for 48 hrs by MTT assay. It counts as functional, cell-based. The following applies: HCT-116, 48 h.
In data set [7] the test system is HCT-116. The experiment in a line: Cytotoxicity against human HCT-116 cells overexpressing human BCRP incubated for 48 hrs by MTT assay. It counts as functional, cell-based. The following applies: HCT-116, 48 h.
The nature of data set [8]: Cytotoxicity against human HEK293 cells incubated for 48 hrs by MTT assay. The format is toxicity, cell-based.
Data set [9] has as its system HCT-116. The experiment in a line: Cytotoxicity against human HCT-116 cells assessed as reduction on cell viability at 100 uM incubated for 48 hrs in presence of paclitaxel by MTT assay. The format is functional, cell-based. The gist of the method: as §2
Data set [10] has as its system HCT116tax. Briefly: Cytotoxicity against paclitaxel-resistant human HCT116tax cells assessed as reduction on cell viability at 100 to 200 uM incubated for 48 hrs in presence of paclitaxel by MTT assay. It counts as functional, cell-based. The following applies: dose 100-200 µM.

Consider `NC(=O)c1ncn([C@@H]2O[C@H](CO)[C@@H](O)[C@H]2O)n1` [RIBAVIRIN], for which the IC50 in [1] was 5 µM. Also, the outcome in [2], in data set [3], in data set [9] and in data set [10] was Active. The EC50 in data set [4], in [5], in data set [6] and in data set [7] was > 100 µM throughout. Moreover, the 50% effective concentration (EC50) at 48 h in [8] is > 100 µM.

For the compound ORTHOVANADATE, the outcome in data set [2] and in data set [3] was Active.

`Nc1ncnc2c1ncn2[C@@H]1O[C@H](COP(=O)(O)O)[C@@H](O)[C@H]1O` [ADENOSINE PHOSPHATE]: the IC50 in data set [1] was determined as 3.2 µM. Moreover, the result in data set [2], in [3], in data set [9] and in data set [10] was Active. Moreover, the EC50 in data set [4], in data set [5], in data set [6] and in data set [7] was > 100 µM each time. Moreover, in data set [8], the EC50 at 48 h is > 100 µM.

For the compound `NC(=O)c1ncn([C@@H]2O[C@H](CO)[C@@H](O)[C@H]2O)c1N` [ACADESINE], the IC50 in data set [1] came out at 5.3 µM. Also, the outcome in [2], in [3], in data set [9] and in data set [10] was Active. Besides, the 50% effective concentration (EC50) in [4], in [5], in data set [6] and in [7] was > 100 µM each time. The EC50 at 48 h in [8] is > 100 µM.

As to `Nc1ncnc2c1ncn2COCCO`, the IC50 in data set [1] came out at 7.3 µM. Also, the outcome in data set [2], in data set [3], in data set [9] and in data set [10] was Active. For the same compound, the EC50 in data set [4], in data set [5], in data set [6] and in data set [7] was > 100 µM each time. Also, the concentration giving a half-maximal response (EC50) at 48 h in data set [8] was > 100 µM.

As for `CC(C)[C@@H]1NC(=O)[C@@H]2CCCN2C1=O`, the concentration for half-maximal inhibition (IC50) in [1] was determined as 6.2 µM. For the same compound, the outcome in [2], in [3], in data set [9] and in data set [10] was Active. Further, the EC50 in data set [4], in data set [5], in data set [6] and in [7] was > 100 µM in each case. The EC50 at 48 h in data set [8] was > 100 µM.
